Experiment [1] has as its target T1, Flavin-dependent thymidylate synthase (Mycobacterium tuberculosis) (UniProt P9WG57).
T1 sequence (whole entry): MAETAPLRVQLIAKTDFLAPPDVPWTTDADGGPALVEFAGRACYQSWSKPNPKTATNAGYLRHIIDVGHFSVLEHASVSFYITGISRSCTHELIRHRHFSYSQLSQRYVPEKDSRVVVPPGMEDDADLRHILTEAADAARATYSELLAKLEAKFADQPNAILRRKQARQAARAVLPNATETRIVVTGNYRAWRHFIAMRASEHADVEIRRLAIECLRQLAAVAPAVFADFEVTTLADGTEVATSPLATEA
In words: Inhibition of Mycobacterium tuberculosis H37Rv ThyX expressed in Escherichia coli BL21(DE3) using 100 uM dUMP as substrate in presence of FAD cofactor at 200 uM incubated for 10 mins prior to the injection of NADPH and measured upto 20 mins by NADPH oxidase based spectrophotometric analysis relative to control. To be noted: time 30.0 min. An outline of the steps: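 Mtb ThyX from E. coli BL21(DE3)/pLysS carrying pET24d, purified and stored at −20 °C, with a FAD:ThyX ratio of 1:3. Compound was preincubated 10 min at 25 °C. Injected NADPH started the reaction, and A340 fall was read up to 20 min. Duplicates; % inhibition = (1−Vi/Vo)×100 from initial rates.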

In experiment [2] the target is T1, Flavin-dependent thymidylate synthase (Mycobacterium tuberculosis). In words: Inhibition of Mycobacterium tuberculosis H37Rv ThyX expressed in Escherichia coli BL21(DE3) using 10 uM dUMP as substrate in presence of FAD cofactor at 200 uM incubated for 10 mins prior to the injection of NADPH and measured upto 20 mins by NADPH oxidase based spectrophotometric analysis. To be noted: time 30.0 min.

Experiment [3] shares this target. In words: Inhibition of Mycobacterium tuberculosis H37Rv ThyX expressed in Escherichia coli BL21(DE3) using 100 uM dUMP as substrate in absence of FAD cofactor at 200 uM incubated for 10 mins prior to the injection of NADPH and measured upto 20 mins by NADPH oxidase based spectrophotometric analysis. To be noted: time 30.0 min.
Experiment [4] can be described thus: Inhibition of flavin-dependent thymidylate synthetase (unknown origin). Set-up: species or system Bacteria.

SMILES strings stand for the structures. Calls of active or inactive are those of the source. The rule behind the calls is not given here.

Consider `CCCCCCCC(=O)NCC#Cc1ccc2c(c1)c(=O)[nH]c(=O)n2CC=CCP(=O)(O)O`, for which the inhibition in experiment [1] turned out to be 0%. In addition, the inhibition result in experiment [2] and in experiment [3] was “inactive” in each case.
As to `CCCCCCCC(=O)NCC#Cc1ccc2c(=O)[nH]c(=O)n(CC=CCP(=O)(O)O)c2c1`, the inhibition in experiment [1] was 14.9%. Besides, the inhibition entry in experiment [2] and in experiment [3] was “inactive” throughout.
As to `O=c1[nH]c(=O)n(CC=CCP(=O)(O)O)c2ccccc12`, the inhibition in experiment [1] turned out to be 15.8%. In addition, the inhibition result in experiment [2] and in experiment [3] was “inactive” in each case.
Consider `CCCCCCNC(=O)NCC#Cc1ccc2c(c1)c(=O)[nH]c(=O)n2CC=CCP(=O)(O)O`, for which the inhibition in experiment [1] is 14.9%. The inhibition result in experiment [2] and in experiment [3] was “inactive” each time.
In the case of `CCCCCCNC(=O)NCC#Cc1cn(CC=CCP(=O)(O)O)c(=O)[nH]c1=O`, in experiment [1], the inhibition amounted to 0%. Further, the inhibition result in experiment [2] and in experiment [3] was “inactive” each time.
`COc1ccc2c(=O)[nH]c(=O)n(CC=CCP(=O)(O)O)c2c1`: in experiment [1], the inhibition was determined as 26.4%. Moreover, the inhibition result in experiment [2] and in experiment [3] was “inactive” throughout.
Regarding `O=C(Cc1ccccc1)NCC#Cc1ccc2c(c1)c(=O)[nH]c(=O)n2CC=CCP(=O)(O)O`, the inhibition in experiment [1] turned out to be 0%. Also, the inhibition result in experiment [2] and in experiment [3] was “inactive” each time.
On to `O=c1[nH]c(=O)n(CC=CCP(=O)(O)O)cc1Cc1ccccc1`, for which the inhibition in experiment [1] is 23.7%. Besides, the inhibition entry in experiment [2] and in experiment [3] was “inactive” in each case.
`Cc1ccc2c(c1)c(=O)[nH]c(=O)n2CC=CCP(=O)(O)O`: the inhibition in experiment [1] was 26.2%. The inhibition entry in experiment [2] and in experiment [3] was “inactive” in each case.
In turn, `O=C1c2ccccc2C(=O)C(c2ccco2)C1O` (configuration not stated) had a Ki in experiment [4] of 28 nM.
For the compound `O=C(Cc1ccccc1)NCC#Cc1ccc2c(=O)[nH]c(=O)n(CC=CCP(=O)(O)O)c2c1`, the inhibition in experiment [1] is 14.7%. In addition, the inhibition entry in experiment [2] and in experiment [3] was “inactive” throughout.
As to `CCCCCCNC(=O)NCC#Cc1ccc2c(=O)[nH]c(=O)n(CC=CCP(=O)(O)O)c2c1`, the inhibition in experiment [1] is 31.8%. The inhibition result in experiment [2] and in experiment [3] was “inactive” in each case.
`CCCCCCCC(=O)NCC#Cc1cn(CC=CCP(=O)(O)O)c(=O)[nH]c1=O`: the inhibition in experiment [1] was determined as 0%. For the same compound, the inhibition result in experiment [2] and in experiment [3] was “inactive” each time.

Broadly, the inhibition is the change of the read-out against control, counted positive when it falls. What is called Ki is a measure of affinity in units of concentration, obtained from inhibition or displacement. Read a low Ki as tighter binding.

(Values after ChEMBL document CHEMBL4823301, “Synthesis of acyclic nucleoside phosphonates targeting flavin-dependent thymidylate synthase in Mycobacterium tuberculosis” (Bioorg Med Chem, 2021).)
